Calls of active or inactive are those of the source. No cut-off for these calls is given here.
How the values were obtained:
H9c2 [1] = experiment: Cytoprotective activity against H2O2-induced cell damage in rat H9c2 cells assessed as reduction in mitochondrial membrane potential loss at 160 uM pre-incubated for 1 hr before H2O2 challenge for 5 hrs in presence of 480 uM cysteine by Rh123 dye based fluorescent microscopy; assay type: functional
Outline: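 H9c2 cells were grown in high-glucose DMEM with 10% FBS at 37 °C, 5% CO2. They were pretreated 1 h with donor plus cysteine (480 μM), then given H2O2 (400 μM) for 5 h. Rh123 (10 mg/L) was added for 15 min at 37 °C. Fluorescence microscopy gave mean Rh123 intensity from four random fields.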

[2] = […] peak time for H2S release in pH 7.4 PBS buffer containing 10% THF incubated for 2 hrs at room temperature in presence of cysteine by methylene blue based UV-Vis spectrometry; assay type: physicochemical; settings: pH 7.4, 2 h
Outline: (§1)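 Donor (30 mM THF stock; 0.1 mM final) was added to PBS (pH 7.4, 50 mM)/THF 9:1 containing the stated thiol, at room temperature for 2 h. 1.0 mL aliquots were taken periodically into methylene blue cocktail (zinc acetate, N,N-dimethyl-p-phenylenediamine in HCl, FeCl3 in HCl) and reacted 15 min. Absorbance was read at 670 nm and H2S quantified against a Na2S calibration curve; peak concentration and peak time were recorded.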

Mus musculus [3] = experiment: Cardioprotective activity in C57BL6/J mouse model of myocardial ischemia/reperfusion assessed as reduction in infarct size per area-at-risk dosed through direct intracardiac injection at time of reperfusion by TTC staining method; assay type: functional, organism-based; settings: Myocardium
Outline: (§2)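 Male C57BL/6J mice, 10–12 weeks old, anesthetised with pentobarbital (50 mg/kg) plus ketamine (60 mg/kg). Left coronary artery occluded with PE-10 tubing for 45 min. Single intracardiac injection at reperfusion; vehicle 0.5% v/v THF in sterile saline. Reperfusion lasted 24 h, then area-at-risk and infarct measured by Evans blue/TTC staining. n = 6–17 per group.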

Mus musculus [4] = experiment: Cardioprotective activity in C57BL6/J mouse model of myocardial ischemia/reperfusion assessed as reduction in circulating cardiac troponin-1 level at 50 ug/kg dosed through direct intracardiac injection at time of reperfusion; assay type: functional, organism-based; settings: Heart
Outline: (§3)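 Male C57BL/6J mice, 10–12 weeks old, were anesthetized with pentobarbital (50 mg/kg) plus ketamine (60 mg/kg). The left coronary artery was occluded for 45 min. At reperfusion, donor was injected intracardiac: dissolved in THF, diluted in sterile saline to 0.05 or 0.1 mg/mL, final 0.5% v/v THF. Vehicle was 0.5% THF in saline. Tail-vein blood was drawn at 4 h reperfusion for troponin I.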

H9c2 [5] = experiment: Cytotoxicity against rat H9c2 cells assessed as reduction in cell viability at <40 uM incubated for 1 hr by CCK8 assay; assay type: cell-based; settings: h9c2, 1 h
Outline: (§4)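 H9c2 cells (high-glucose DMEM, 10% FBS, 37 °C, 5% CO2) were exposed 1 h to donor over 20–160 μM, either alone or with 480 μM cysteine, then washed twice with PBS. Viability was measured by CCK-8 (1:10 dilution, 3 h at 37 °C, absorbance 450 nm). The mean OD of 4 wells was expressed as % of control, in triplicate.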

Mus musculus [6] = experiment: Cardioprotective activity in C57BL6/J mouse model of myocardial ischemia/reperfusion assessed as reduction in infarct size per area-at-risk at 100 ug/kg dosed through direct intracardiac injection at time of reperfusion by TTC staining method; assay type: functional; settings: Myocardium; outline: as §2
Mus musculus [7] = experiment: Effect on area-at-risk per left ventricle in C57BL6/J mouse model of myocardial ischemia/reperfusion at 50 and 100 ug/kg dosed through direct intracardiac injection at time of reperfusion by TTC staining method; assay type: organism-based, Heart left ventricle; settings: in vivo, 0.1 mg/kg; outline: as §2
Mus musculus [8] = experiment: Cardioprotective activity in C57BL6/J mouse model of myocardial ischemia/reperfusion assessed as reduction in infarct size per area-at-risk at 50 ug/kg dosed through direct intracardiac injection at time of reperfusion by TTC staining method; assay type: functional; settings: Myocardium; outline: as §2
Mus musculus [9] = experiment: Cardioprotective activity in C57BL6/J mouse model of myocardial ischemia/reperfusion assessed as reduction in circulating cardiac troponin-1 level at 100 ug/kg dosed through direct intracardiac injection at time of reperfusion; assay type: functional, organism-based; settings: Heart; outline: as §3
[10] = GSH-induced H2S release assessed as peak H2S level in pH 7.4 PBS buffer containing 10% THF incubated for 2 hrs at room temperature in presence of 1 mM GSH by methylene blue based UV-Vis spectrometry; assay type: physicochemical; settings: pH 7.4, 2 h; outline: as §1
H9c2 [11] = experiment: Cytotoxicity against rat H9c2 cells assessed as reduction in cell viability at 160 uM in presence of 480 uM cysteine incubated for 1 hr by CCK8 assay; assay type: cell-based; settings: h9c2, 1 h; outline: as §4
[12] = […] peak time for H2S release in pH 7.4 PBS buffer containing 10% THF incubated for 2 hrs at room temperature in presence of 1 mM GSH by methylene blue based UV-Vis spectrometry; assay type: physicochemical; settings: pH 7.4, 2 h; outline: as §1
H9c2 [13] = experiment: Cytoprotective activity against H2O2-induced cell damage in rat H9c2 cells at 160 uM pre-incubated for 1 hr before H2O2 challenge for 5 hrs in presence of 480 uM cysteine by LDH release assay; assay type: functional, cell-based
Outline: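 H9c2 cells at about 70% confluence were preconditioned 1 h with donor plus cysteine (480 μM), then treated with H2O2 (400 μM) for 5 h. Extracellular LDH was measured in supernatant; intracellular LDH in lysate made with 2% Triton X-100 in DMEM. Kit reaction ran 10 min at room temperature, read at 490/600 nm. % release = extracellular/(extracellular+intracellular). Run 4 times.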

[14] = GSH-induced H2S release assessed as peak H2S level in pH 7.4 PBS buffer containing 10% THF incubated for 2 hrs at room temperature in presence of cysteine by methylene blue based UV-Vis spectrometry; assay type: physicochemical; settings: pH 7.4, 2 h; outline: as §1
H9c2 [15] = experiment: Cytotoxicity against rat H9c2 cells assessed as reduction in cell viability at >80 uM incubated for 1 hr by CCK8 assay; assay type: cell-based; settings: h9c2, 1 h; outline: as §4

O=C(NSC(=O)c1ccc(F)cc1)c1ccccc1
Activity (H9c2 [1]): Active
Time [2]: 50 min
inhibition (Mus musculus [3]): Dose-dependent effect
inhibition (Mus musculus [4]): Active
Activity (H9c2 [5]): Non-toxic
inhibition in vivo at 0.1 mg/kg (Mus musculus [6]): 50%
Activity (Mus musculus [7]): Non-toxic
inhibition in vivo at 0.05 mg/kg (Mus musculus [8]): 50%
inhibition (Mus musculus [9]): Active
Activity [10]: 40.6 µM
Activity (H9c2 [11]): Non-toxic
Time [12]: 55 min
Activity (H9c2 [13]): Active
Activity [14]: 39.5 µM
Activity (H9c2 [15]): Toxic

— ChEMBL document CHEMBL3612036, “Design, Synthesis, and Cardioprotective Effects of N-Mercapto-Based Hydrogen Sulfide Donors” (J Med Chem, 2015)
